Measurements taken from ChEMBL document CHEMBL1145955, “Synthesis, anti-HIV activity, and molecular mechanism of drug resistance of L-2',3'-didehydro-2',3'-dideoxy-2'-fluoro-4'-thionucleosides” (J Med Chem, 2003).

Columns and labels:
[1] = Evaluated in vitro for their potential toxic effects on uninfected PHA-stimulated human PBM cells; format: functional, cell-based
Method in brief: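 Uninfected PHA-stimulated PBM cells from healthy seronegative donors (Ficoll-Hypaque) were plated at 5 × 10⁴ cells/well with 10-fold serial drug dilutions for 5 days at 37 °C, 5% CO₂. The MTT readout was taken at 570 nm after overnight dye and 5 h solubilization. IC50 came from median-effect curves.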

Vero = assay: Evaluated in vitro for their potential toxic effects against Vero cells; format: functional, cell-based; conditions: Chlorocebus sabaeus
Method in brief: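 Log-phase Vero cells were seeded at 5 × 10³ cells/well in 10-fold serial drug dilutions and incubated 3 days at 37 °C, 5% CO₂. MTT dye was added overnight, then solubilized for 5 h and read at 570 nm. IC50 was taken from median-effect concentration-response curves.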

[2] = test system: Human immunodeficiency virus 1; assay: (§1) In vitro anti-HIV activity was determined in PBM cells infected with HIV-1; format: functional, organism-based; conditions: Human immunodeficiency virus 1, PBMC
Method in brief: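 PHA-stimulated (2-3 days) human PBM cells from healthy seronegative donors, infected in bulk for 1 h with HIV-1 LAI (100 TCID50/1 × 10⁷ cells in flasks or 200 TCID50/6 × 10⁵ cells/well). Infected cells went onto 10-fold serial compound dilutions in RPMI-1640 with 16% FBS, DEAE-dextran and IL-2, 5 days at 37 °C. Virion-pelleted supernatant RT activity was measured by poly(rA)·oligo(dT)/³H-TTP incorporation (37 °C, 2 h). EC50/EC90 came from median-effect curves.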

CCRF-CEM = assay: Evaluated in vitro for their potential toxic effects human CEM cells; format: functional, cell-based
Method in brief: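 CEM T-lymphoblastoid cells in log phase, 2.5 × 10³ cells/well, were exposed to 10-fold serial drug dilutions for 4 days at 37 °C, 5% CO₂. Viability was read by MTT (overnight dye, 5 h solubilization, 570 nm). IC50 was determined by the median-effect method.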

[3] = Fold increase was determined from the ratio of EC90 (HIV-1M184V) / EC90 (HIV-1xxBRU); format: functional
Method in brief: (§2)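 Molecular clones HIV-1 xxBru (wild type) and HIV-1 M184Vpitt infected PHA-stimulated human PBM cells in bulk for 1 h. Cells were cultured with 10-fold serial compound dilutions, 5 days, 37 °C, 5% CO2. Read-out was supernatant RT activity with ³H-TTP incorporation. EC50 and EC90 were taken from concentration-response curves by the median effect method. Fold increase = EC90(M184V)/EC90(xxBru).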

[4] = test system: Vero (Chlorocebus sabaeus); assay: Evaluated in vitro for their potential toxic effects against Vero cells
[5] = test system: Human immunodeficiency virus 1; assay: Antiviral activity was determined against WT (HIV-1xxBRU); format: functional
Method in brief: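 Molecular infectious clone HIV-1 xxBru was used to infect PHA-stimulated human PBM cells in bulk for 1 h (100 TCID50/1 × 10⁷ cells or 200 TCID50/6 × 10⁵ cells/well). Cells were cultured 5 days at 37 °C with 10-fold serial compound dilutions. Readout was supernatant RT activity, with ³H-TTP incorporation on poly(rA)·oligo(dT). EC50 was derived by the median-effect method.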

[6] = test system: Human immunodeficiency virus 1; assay: Antiviral activity was determined against lamivudine-resistant mutant M184V strain; format: functional; method in brief: as §2
[7] = as §1; conditions: Homo sapiens, PBMC

Row | EC50 [2] | SMILES | IC50 [1] | IC50 (Vero) | IC50 (CCRF-CEM) | FI [3] | IC50 [4] | EC90 [5] | EC90 [6] | EC50 [7]
1 | 15.5 µM | OC[C@H]1C=C(F)[C@@H](n2cnc3c(O)ncnc32)S1 | > 100 µM | > 100 µM | > 100 µM | – | – | – | – | –
2 | 0.15 µM | Nc1nc(=O)n([C@H]2S[C@@H](CO)C=C2F)cc1F | > 100 µM | > 100 µM | > 100 µM | – | – | – | – | –
3 | 1.7 µM | Nc1ncnc2c1ncn2[C@H]1S[C@@H](CO)C=C1F | > 100 µM | > 100 µM | > 100 µM | – | – | – | – | –
4 | 43.5 µM | Nc1nc(O)c2ncn([C@H]3S[C@@H](CO)C=C3F)c2n1 | > 100 µM | 66.4 µM | 41.5 µM | – | – | – | – | –
5 | > 100 µM | Cc1cn([C@H]2S[C@@H](CO)C=C2F)c(=O)[nH]c1=O | > 100 µM | > 100 µM | > 100 µM | – | – | – | – | –

More lines, now with the values behind:

Row | SMILES | EC50 [2] | IC50 [1] | IC50 (Vero) | IC50 (CCRF-CEM) | FI [3] | IC50 [4] | EC90 [5] | EC90 [6] | EC50 [7]
6 | Nc1ccn([C@H]2S[C@@H](CO)C=C2F)c(=O)n1 | 0.12 µM | > 100 µM | – | > 100 µM | > 100 | > 100 µM | 1.4 µM | > 100 µM | –
7 | O=c1ccn([C@H]2S[C@@H](CO)C=C2F)c(=O)[nH]1 | > 100 µM | > 100 µM | > 100 µM | > 100 µM | – | – | – | – | –
8 | Cc1cn([C@H]2C[C@H](N=[N+]=[N-])[C@@H](CO)O2)c(=O)[nH]c1=O [ZIDOVUDINE] | – | > 100 µM | 14.3 µM | 29 µM | – | – | – | – | 0.004 µM
